Bioassay records (PubChem BioAssay)
HNF4A DNA FP: change in binding of human HNF4A to DNA, primary screen, biochemical, fluorescence polarization, FITC-DNA; Hepatocyte nuclear factor 4-alpha (Homo sapiens), P41235; 1 h; activity change, % at 10 µM; hit rate 0.3% among 360,000; AID 1224865, 2016; in the data active = activity change above about 30%, passing the limit was not always enough
ARFGAP1 inhibitor: inhibitors of rat ARFGAP1 GAP activity, primary screen, biochemical, fluorescence polarization, GDP tracer | Arfgap1-stimulated ARF1 GTP hydrolysis, GDP FP detection | inhibition, % at 16.5 µM | ADP-ribosylation factor GTPase-activating protein 1 (Rattus norvegicus), Q62848 | AID 651572, 2012 | hit rate 0.26% among 360,000;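 active = inhibition above a per-plate limit, mean inhibition of low control wells plus 3 SD, cut at about 25% in these data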;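 note: 0% = DMSO wells with enzyme and 100% = wells lacking Arfgap1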
Target sequence (Q62848 1-136 limits assumed): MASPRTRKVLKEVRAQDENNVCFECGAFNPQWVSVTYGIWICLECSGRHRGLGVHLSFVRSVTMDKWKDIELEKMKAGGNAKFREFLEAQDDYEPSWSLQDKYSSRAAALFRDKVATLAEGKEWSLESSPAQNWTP
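Material: truncated rat Arfgap1 GAP domain; Incubation: compound-enzyme preincubation 20 min, reaction 120 min, detection 60 min, 25 °C; Read-out: percent inhibition of Arfgap1-stimulated GTP hydrolysis; Technique: FP, GDP Alexa 633 tracer displaced from anti-GDP antibody, 620/688 nm; Controls: No-Arfgap1 wells (100%) versus DMSO full-reaction wells (0%); Replication: single well per compound.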
CSN inh: inhibitors of CSN-mediated cullin deneddylation, primary screen, biochemical, fluorescence polarization, uHTS; COP9 signalosome complex subunit 5 (Homo sapiens), Q92905; Purified CSN, SCF-Nedd8-OG deneddylation; inhibition, % at 12.5 µM; hit rate 0.38% among 360,000; AID 651999, 2013;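 active = pattern-corrected inhibition above about 35%, with an unprinted fluorescence ratio check between 0.5 and 1.5, limit read from the data, passing the limit was not always enough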;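 note: 0% = enzyme with substrate and 100% = substrate without enzyme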
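assay system = purified human Csn5 enzyme expressed in HEK293T cells | amount = 0.24 nM enzyme | buffer or medium = Tris/NaCl/DTT buffer, pH 7.5 | reagent = 10 nM SCFSkp2-Nedd8OG | compound = one concentration, 12.5 µM, 0.25% DMSO | times = 90 min reaction at room temperature | signal = FP | read-out basis = % inhibition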
ASAP1 inh: inhibitors of human ASAP1 ArfGAP activity, primary screen, biochemical, fluorescence polarization | hit rate 0.19% among 360,000 | ASAP1-stimulated ARF1 GTP hydrolysis, GDP FP detection | Arf-GAP with SH3 domain, ANK repeat and PH domain-containing protein 1 (Homo sapiens), … | inhibition, % at 16.5 µM; in the data active = inhibition above about 25%;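 note: 0% = vehicle with enzyme and substrate and 100% = no enzyme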
Target sequence (Q9ULH1 325-724 limits assumed): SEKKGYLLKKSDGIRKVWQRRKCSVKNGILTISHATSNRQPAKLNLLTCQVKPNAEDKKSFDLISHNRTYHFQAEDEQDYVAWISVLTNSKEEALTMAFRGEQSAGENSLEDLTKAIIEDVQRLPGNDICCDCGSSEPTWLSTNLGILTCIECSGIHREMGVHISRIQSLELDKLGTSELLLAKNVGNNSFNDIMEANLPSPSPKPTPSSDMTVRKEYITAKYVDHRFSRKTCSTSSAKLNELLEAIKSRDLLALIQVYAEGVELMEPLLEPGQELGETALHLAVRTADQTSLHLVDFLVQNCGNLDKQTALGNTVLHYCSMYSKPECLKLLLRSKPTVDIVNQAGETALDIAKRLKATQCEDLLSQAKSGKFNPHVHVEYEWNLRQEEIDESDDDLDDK
HNF4A confirm: change in HNF4A binding to DNA, retest, confirmation, biochemical, fluorescence polarization, FITC-DNA. shares compounds with HNF4A DNA FP. 1 h. activity change, % at 12.5 µM. hit rate 99% among 210; call rule not given here
* marks the source's active call; other numbers are inactive results; . = no result given. Shown are actives, neighbours in structure and some others; about 0.95% of the full set was active somewhere.

SMILES	HNF4A DNA FP	ARFGAP1 inhibitor	CSN inh	ASAP1 inh	HNF4A confirm
COc1ccc(C2CC(=O)C(c3ccc(C(F)(F)F)cc3)=CN2Cc2ccccc2)cc1 (stereo not drawn)	.	5	.	-4	.
N#Cc1c(-c2ccc(Br)cc2)cc(-c2cccnc2)nc1N	2	0	0	8	.
COc1ccc2cc(C(c3nnnn3CCc3ccccc3)N3CCC(O)CC3)c(=O)[nH]c2c1 (stereo not drawn)	55*	12	14	11	51*
CCCN(CCC)C1Sc2ccc(C(=O)OC)cc2NC1=O (stereo not drawn)	4	-7	1	0	.
Cn1c(=O)oc2ccc(S(=O)(=O)Nc3ccc(Cl)cc3[N+](=O)[O-])cc21	.	0	.	3	.
COc1ccc(-n2c(C)cc(/C=C3\SC(=S)NC3=O)c2C)cc1	40*	-1	22	-9	59*
C#CCOCCOCCOCCNc1nc(N2CCN(C(=O)[C@H](CCCCN)n3cc(CN)nn3)CC2)nc(N2CCN(C(=O)[C@H](CCC(=O)O)n3cc([C@@H](N)CCCCN)nn3)CC2)n1	92*	-4	100*	14	123*
COc1ccc(-c2cc(-c3nnc(COC(=O)c4ccncc4)o3)c3ccccc3n2)cc1OC	4	0	-10	14	.
O=C(O)C(Cc1ccccc1)N1C(=O)/C(=C/c2cccs2)SC1=S (stereo not drawn)	-2	3	7	-4	.
O=C1c2[nH]nc(-c3ccccc3)c2C(c2ccc(F)cc2)N1Cc1ccccc1 (stereo not drawn)	.	6	.	-6	.
O=C1Nc2ccccc2C1=Nc1cccc([N+](=O)[O-])c1	-1	1	0	-8	.
O=C(NCC1CC1)c1cccc2c1C(=O)c1ccc(N3CCCC3)cc1S2(=O)=O	61	17	32	-11	.
CN1/C(=C\P(=O)(N(C)C)N(C)C)C(C)(C)c2ccccc21	39*	-2	22	-3	43*
C#CCOCCOCCOCCNc1nc(N2CCN(C(=O)C([C@@H](C)O)n3cc([C@@H](N)CCCCN)nn3)CC2)nc(N2CCN(C(=O)[C@H](CCCCN)n3cc([C@@H](N)[C@H](C)CC)nn3)CC2)n1 (stereo partly drawn)	76*	-7	85*	6	94*
C/C=C/C=C/C(=O)c1cc(C)c(OC(=O)CNC(=O)OC(C)(C)C)c(C)c1O	.	-4	.	6	.
Cn1c(CO)nc2c3ccccc3ccc21	1	-7	5	-5	.
CCS(=O)(=O)C1=NSC2=NC(=O)/C(=C\c3ccc(OC(=O)c4ccco4)c(OC)c3)C(=N)N21	44*	-16	31	-9	59*
COc1ccc2c(c1)C1=NN(/C(C)=C\C(C)=O)C(c3ccccc3)C1CC2 (stereo not drawn)	40*	9	9	-5	53*
O=C(N/N=C/c1coc2ccccc2c1=O)c1cc(Br)ccc1O	46*	7	27	4	35*
COCc1[nH]nc2c1C(c1ccccc1)N(Cc1ccccc1)C2=O (stereo not drawn)	.	11	.	1	.
COc1ccc(/C=C2\SC(=S)N(CCC(=O)NC3=NCCS3)C2=O)cc1OC	53*	-6	-2	-10	77*
CCN=C1NC(CCc2ccccc2)C(C(=O)OC)=C(C)N1Cc1ccc(C(F)(F)F)cc1 (stereo not drawn)	.	-7	.	-7	.
Cc1c(-c2ccc(/C=N/NC(=O)C(=O)Nc3ccccc3F)o2)cccc1[N+](=O)[O-]	79*	14	15	0	35*
CCOc1ccc(S(=O)(=O)Nc2ccc(C(=O)N3CCCC3)cc2)cc1C(N)=O	-3	-1	0	-9	.
Cc1[nH]ccc2cc3nc4ccccc4c3cc12	-13	-1	-3	5	.
SMILES	HNF4A DNA FP	ARFGAP1 inhibitor	CSN inh	ASAP1 inh	HNF4A confirm
C#CCOCCOCCOCCNc1nc(N2CCN(C(=O)CCCCCCCCCCNC(=O)[C@H](CCCCN)n3cc(CCO)nn3)CC2)nc(N2CCN(C(=O)CCCCCCCCCCNC(=O)[C@H](CCCCN)n3cc(CCCC(=O)O)nn3)CC2)n1	48*	8	6	-4	66*
CC(=O)c1sc(N/N=C\c2cccc(Br)c2)nc1C	39*	21	27	2	57*
CN1OC[C@@H]2CN(C(=O)c3ccc(C#N)cc3)[C@H](c3cccc(Br)c3)C[C@@H]21	.	7	.	3	.
CCCCN1C(=S)NC[C@@H]1Cc1cccc2ccccc12	-3	-6	18	-3	.
c1ccc(CSc2ncnc3ccccc23)cc1	6	-3	1	-11	.
CC(=O)c1cc(NC(=O)c2ccc(C)cc2)c(=O)oc1C	3	5	4	-2	.
Nc1cc2c(cc1Cl)N(Cc1ccccc1)C(=O)CO2	2	-13	3	11	.
COc1ccc2cc(C(c3nnnn3Cc3ccccc3)N3CCCCCC3)c(=O)[nH]c2c1 (stereo not drawn)	-3	-9	0	13	.
COc1cc(/C=C2/SC(=S)N(C)C2=O)ccc1OC(=O)c1ccco1	49*	7	25	7	37*
CC(C)C[C@H](NC(=O)c1nccs1)C(=O)N1CCC[C@H]1C(=O)NCc1ccccc1	.	8	.	5	.
CCCCNc1c(-c2cc3ccccc3o2)nc2nc(C)cc(C)n12	45*	-1	11	-8	37*
CCCN1CCc2c(sc(NC(=O)c3ccc(S(=O)(=O)N4CCCC4)cc3)c2C(N)=O)C1	41*	-3	15	4	54*
CCOC(=O)c1c(NC(=S)Nc2ccc(Cl)cc2)sc2c1CCN(C)C2	58*	-4	61*	6	83*
COc1cc(/C=C2\C(=N)N3N=CSC3=NC2=O)cc(Br)c1OC(=O)c1ccco1	39*	1	13	8	79*
